A selection: hits, their analogues and other compounds. The true share with any hit is near 4.6%.
TAAR1 antag = human TAAR1 antagonism. Q96RJ0. CHO RD-HGA16 TAAR1, Fluo-8 calcium fluorescence, antagonist. inhibition, % at 3 µM. actives 1.5% (n = 360,000);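 active = inhibition above a per-plate cutoff, the mean inhibition of test compounds on that plate plus 3 SD, cut at about 49% in these data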;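 note: 0% = DMSO plus EC80 beta-PEA response and 100% = DMSO alone without agonist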
Target sequence (Q96RJ0 whole entry, looked up): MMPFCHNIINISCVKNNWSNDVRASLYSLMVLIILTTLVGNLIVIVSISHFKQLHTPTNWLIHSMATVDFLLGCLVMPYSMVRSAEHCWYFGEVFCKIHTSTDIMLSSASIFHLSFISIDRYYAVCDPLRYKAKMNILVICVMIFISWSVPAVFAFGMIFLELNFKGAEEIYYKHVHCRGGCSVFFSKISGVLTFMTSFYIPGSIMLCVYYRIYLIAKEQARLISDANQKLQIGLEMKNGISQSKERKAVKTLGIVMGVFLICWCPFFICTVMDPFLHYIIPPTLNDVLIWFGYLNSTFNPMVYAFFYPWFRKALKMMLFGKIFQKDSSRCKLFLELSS
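Test system: hTAAR1-expressing CHO RD-HGA16 cells, Gα16-coupled; Probe or stimulus: EC80 β-phenethylamine stimulus; Compound dosing: single nominal final test compound concentration of 3 µM; Timing: 140 s kinetic read after compound, 140 s after agonist; Signal: Fluo-8 calcium-sensitive fluorescence; Measure: % inhibition of agonist calcium response; Controls: DMSO and EC80 PEA controls.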
TAAR1 ag = human TAAR1 agonism | Q96RJ0 | CHO RD-HGA16 TAAR1, Fluo-8 calcium fluorescence; vehicle wells 0%, saturating PEA agonist 100% | activation, % at 3 µM | actives 0.99% (n = 360,000);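 active = activation above the mean activation of all test compounds in the run plus 3 SD, cut at about 38% in these data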
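Assay system – CHO-derived RD-HGA16 cells with stable Gα16 and human TAAR1 · Compound dosing – one-point dosing at 3 µM (nominal) · Incubation – 17-24 h seeding, 75 min 37 °C dye, 30 min RT · Measured by – kinetic Fluo-8 calcium fluorescence · Control set – DMSO vehicle as 0%, PEA at EC100 as 100% · Repeats – single well for each compound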
GPR7 antag = antagonists of human GPR7 (neuropeptides B/W receptor 1) | inhibition, % at 4.4 µM | GPR7-expressing cells, fluorescence antagonist assay | actives 1.1% (n = 290,000) | AID 1861 | P48145; in the data active = inhibition above about 16%, passing the limit was not always enough;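 note: cells stimulated with the agonist NPW; 0% = agonist with vehicle and 100% = vehicle without agonist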
Target sequence (P48145 whole entry, looked up): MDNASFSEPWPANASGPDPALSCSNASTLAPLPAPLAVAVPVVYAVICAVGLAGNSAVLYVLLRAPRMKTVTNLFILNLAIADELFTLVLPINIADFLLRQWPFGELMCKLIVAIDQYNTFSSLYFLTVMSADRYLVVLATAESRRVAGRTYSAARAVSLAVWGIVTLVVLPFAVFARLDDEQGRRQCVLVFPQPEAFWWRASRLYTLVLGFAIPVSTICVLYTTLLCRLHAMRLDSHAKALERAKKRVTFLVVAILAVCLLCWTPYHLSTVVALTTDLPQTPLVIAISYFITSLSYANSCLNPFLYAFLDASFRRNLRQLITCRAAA
CHO parental Ca = counter-screen: ATP calcium response change in parental CHO cells; parental CHO-K1, ATP-induced calcium, Fluo-8 fluorescence; inhibition, % at 5.6 µM; actives 0.63% (n = 330,000);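 active = inhibition above that plate's mean sample inhibition plus 3 SD, cut at about 26% in these data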;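 note: 0% = ATP-challenged DMSO wells and 100% = DMSO wells without ATP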
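Test system: untransfected parental CHO cell line. Compound: one dose, 5.6 µM nominal. Detection: intracellular calcium via Fluo-8 no-wash fluorescent dye. Measure: % inhibition. Benchmarks: ATP-challenged DMSO wells low, unchallenged DMSO wells high.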
OX1R antag-1 = human HCRTR1 antagonism. O43613. CHO/OX1R cells, Fluo-8 calcium fluorescence, orexin A. inhibition, % at 5 µM. actives 0.43% (n = 330,000);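 active = inhibition above its plate's threshold, mean inhibition of all tested compounds on the plate plus 3 SD, cut at about 37% in these data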;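 note: 0% = orexin A challenge wells and 100% = SB-334867-A antagonist wells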
OX1R antag-2 = blocks the human orexin 1 receptor | O43613 | OX1R-expressing cells, FRET antagonist read-out | inhibition, % at 6.6 µM | actives 1.8% (n = 330,000) | AID 485270; in the data active = inhibition mostly above about 38%, no sharp cut-off; inactive = mostly below about 40%;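 note: 0% = agonist challenge alone and 100% = reference antagonist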
TAAR1 nonsel count = counter-screen for TAAR1 antagonists: nonselective antagonists | shares compounds with TAAR1 antag | counterscreen cell line, calcium fluorescence, antagonist mode | inhibition, % at 3 µM | actives 77% (n = 2,400) | AID 651780; in the data active = inhibition above about 22%;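 note: CHO-Ga16 host cells stimulated with ATP at an EC80 level; 0% = agonist EC80 plus vehicle and 100% = vehicle without agonist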
TAAR1 antag conf = human TAAR1 antagonism, confirmed. shares compounds with TAAR1 antag. TAAR1-expressing cells, fluorescence antagonist read-out. inhibition, % at 3 µM. actives 40% (n = 2,400). AID 651785; in the data active = inhibition above about 49%;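 note: CHO-Ga16 host cells challenged with agonist PEA near its EC80; 0% = agonist at EC80 plus vehicle and 100% = vehicle with no agonist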
Ga16 ag counter = counter-screen for TAAR1 antagonists: nonselective Ga16 agonists | shares compounds with TAAR1 antag | actives 18% (n = 2,400) | Ga16-expressing cells, calcium fluorescence, agonist counterscreen | activation, % at 3 µM; in the data active = activation above about 12%;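 note: 0% = vehicle wells and 100% = saturating stimulus response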
TAAR1 ag counter = TAAR1 agonism, antagonist counter-screen | shares compounds with TAAR1 antag | hTAAR1 cell line, fluorescence activation, agonist mode | activation, % at 3 µM | actives 2% (n = 2,400); in the data active = activation above about 37%;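 note: CHO cells stably expressing TAAR1 with calcium dye readout; 0% = DMSO vehicle and 100% = full agonist response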
Active calls of the source: *; . = no result shown.

SMILES | TAAR1 antag | TAAR1 ag | GPR7 antag | CHO parental Ca | OX1R antag-1 | OX1R antag-2 | TAAR1 nonsel count | TAAR1 antag conf | Ga16 ag counter | TAAR1 ag counter
O=C(N/N=C/c1cccc(OC(=O)c2ccccc2Cl)c1)c1cccnc1 | 54* | 14 | -6 | -21 | -16 | 14 | 21 | 33 | 9 | 12
C[C@H](CO)N1C[C@H](C)[C@@H](CN(C)C(=O)Nc2ccc3c(c2)OCCO3)OCc2cn(nn2)CCCC1=O | -3 | 5 | . | . | . | . | . | . | . | .
O=C(NCCN1CCOCC1)c1ccc(=O)n(Cc2ccc(Cl)cc2)c1 | 105* | 7 | -1 | -10 | -14 | 18 | 12 | 15 | 0 | -2
CN1CCc2nc3ccccc3c(C(=O)OCC(=O)N(CCC#N)c3ccccc3)c2C1 | 51* | 17 | -1 | -17 | -39 | 37 | 23* | 47 | 8 | 10
O=C(/C=C/c1ccccc1)C1C(=O)c2ccccc2C1=O | 1 | -3 | -19 | -26 | -40 | 26 | . | . | . | .
Cc1nc(Nc2ccccc2)sc1-c1ccccc1 | -8 | -1 | -15 | -14 | -25 | 35 | . | . | . | .
COc1cc(NC(=O)C2CC(c3c(F)cccc3Cl)=NO2)cc(OC)c1OC (centres undefined) | 62* | 17 | -1 | 4 | 0 | 41 | 35* | 35 | 13* | 11
COc1ccc(C(=O)Nc2cccc(NC(=O)c3ccc(OC)c(OC)c3)n2)cc1OC | 62* | 25 | -2 | -5 | -14 | 14 | 35* | 55* | 10 | 7
O=S(=O)(/N=C(/Nc1ccc(Cl)c(S(=O)(=O)N2CCOCC2)c1)c1ccc(F)cc1)c1ccccc1 | 71* | 15 | -7 | -11 | -14 | 36 | 33* | 57* | 11 | 14
O=C(NC(=S)NNC(=O)c1ccco1)c1ccccc1 | -6 | 7 | -12 | 6 | 5 | 7 | . | . | . | .
CC(C)(C)c1ccc(C(=O)OCCNC(=O)c2c(Cl)nc3ccccn23)cc1 | 73* | 26 | -1 | -26 | -14 | 17 | 29* | 48 | 10 | 15
COc1ccccc1CNC(=O)CN1C(=O)NC2(CCCc3sccc32)C1=O (centres undefined) | -14 | 0 | . | -19 | -17 | 7 | . | . | . | .
Cc1ccc(-c2cc(-c3ccc(F)cc3)c(C#N)c(N)n2)o1 | 57* | -1 | -6 | 0 | -10 | 6 | 17 | 35 | -1 | -2
COc1ccc(S(=O)(=O)N2CCCC2CNC(=O)C(=O)NCc2ccccc2)cc1 (centres undefined) | -4 | 1 | . | -3 | -26 | 11 | . | . | . | .
Nc1nc(/C=C/c2cccnc2)nc(-c2ccccc2O)n1 | 67* | 33 | -5 | 9 | -7 | 39 | 32* | 58* | 14* | 18
Cc1ccc(-c2[nH]ncc2/C=N/n2c(COc3ccccc3)nc3ccccc3c2=O)cc1 | 66* | 10 | 0 | -14 | -4 | 27 | 33* | 53* | 7 | 7
CN1/C(=C/C(=O)COC(=O)CN2C(=O)C3CC=CCC3C2=O)C(C)(C)c2ccccc21 (centres undefined) | 20 | 2 | . | . | . | . | . | . | . | .
O=C(Nc1ccc(F)cc1)OC[C@@H]1CSCCS(=O)(=O)N1 | -8 | 5 | . | . | . | . | . | . | . | .
Cc1ccc(CCNC(=O)CCc2nc3ccccc3[nH]2)cc1 | 8 | 5 | -15 | -6 | -9 | 8 | . | . | . | .
O=C(N/N=C/c1ccc2c(c1)OCO2)c1cccc2ccccc12 | -16 | 1 | 9 | -13 | -13 | 17 | . | . | . | .
COc1ccc(/C=N/NC(=O)c2cc3c(ccc4ccccc43)o2)cc1OC | 53* | 7 | -12 | . | . | . | 28* | 36 | 7 | 3
Cc1ccc(S(=O)(=O)N(C)c2ccc(OCC(=O)Nc3ccc(S(C)(=O)=O)cc3)cc2)cc1 | 36 | 14 | . | . | . | . | . | . | . | .
CC(C)CNC(=O)C1(C)CCCN1C(=O)C(C)(C)Oc1ccc(Cl)cc1 (centres undefined) | -35 | 5 | . | . | . | . | . | . | . | .
O=C(N/N=C/c1ccncc1)c1cc2c(ccc3ccccc32)o1 | 21 | 6 | 6 | 0 | 1 | 37 | . | . | . | .
CCOCCCNC(=O)C(c1ccc(Cl)cc1)N(Cc1cccs1)C(=O)c1ccccn1 (centres undefined) | 71* | 18 | 3 | 3 | -34 | 7 | 21 | 38 | 9 | 10
COc1cccc2cc(-c3cc(=O)oc4ccc(O)cc34)oc12 | 50* | 5 | -10 | -15 | -33 | 8 | 17 | 24 | 4 | 1
CC(C)C[C@H](NC(=O)N1CC(=O)Nc2ccccc21)C(=O)N[C@H](Cc1c[nH]c2ccccc12)C(=O)O | 3 | 1 | -2 | -19 | -5 | 18 | . | . | . | .
CC(C)NC(=O)C1C(c2ccccc2)=Nc2ccccc2N1C(=O)c1cc(Cl)cc(Cl)c1 (centres undefined) | -12 | 2 | . | . | . | . | . | . | . | .
Cc1c(Cc2ccccc2)[n+](=O)c2ccccc2n1[O-] | -16 | 0 | . | . | . | . | . | . | . | .
COc1cc(-c2cc(C(=O)Nc3nc4ccccc4s3)c3ccccc3n2)cc(OC)c1OC | 58* | 8 | -6 | -11 | -23 | 5 | 37* | 39 | 6 | 7

Bioassay records as filed in PubChem BioAssay.
